Assay outcomes as filed in PubChem BioAssay.
Rows were chosen to be rich in hits. Some 2.1% of all compounds tested hit in one or more screens of this group.
PKA-R1A activ – activators of PKA-R1A complex; P00514+P68181; PKA-R1A dissociation, Cy5-IP20 fluorescence polarization; scaled: DMSO 0%, 113 µM cGMP 100%; activation, % at 11.4 µM; AID 504707; hit rate 0.083% among 340,000;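 active means percent activation above the mean of all tested compounds plus 3 SD, cut at about 19% in these data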;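 further: higher means more PKAc released from R1A so a rise in polarization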
CDK5 inh – CDK5/p35 (human) kinase inhibition | Q00535+Q15078 | Recombinant CDK5/p35, ADP-Glo luminescence, 60 min | inhibition, % at 10 µM | hit rate 0.01% among 330,000;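 active means highest replicate inhibition of at least 50% and at least 75% of replicates reaching 50%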;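 further: plate controls were DMSO neutral control for no effect and GW8510 at 10 µM for full effect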
dFosB act – activators of mouse delta FosB homodimer; purified delta FosB, TAMRA-CDK5 oligo fluorescence polarization; percent of positive-control signal above neutral wells; AID 493131; activation, % at 25 µM; hit rate 0.99% among 340,000;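 active means mean activation above about 17%, with every replicate also reaching it, limit read from the data, passing the limit was not always enough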
SR-BI DiI inh – mouse SR-BI HDL lipid transfer inhibition. hit rate 0.96% among 320,000. ldlA[mSR-BI] CHO cells, DiI-HDL uptake fluorescence, 3 h. Q61009. AID 488896. inhibition, % at 12.5 µM;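 active means mean replicate inhibition of at least 70% and a set share of replicates each scoring 70 or more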;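 further: 0% = median of neutral control wells and 100% = median of positive control wells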
Target sequence (Q61009 whole entry, looked up): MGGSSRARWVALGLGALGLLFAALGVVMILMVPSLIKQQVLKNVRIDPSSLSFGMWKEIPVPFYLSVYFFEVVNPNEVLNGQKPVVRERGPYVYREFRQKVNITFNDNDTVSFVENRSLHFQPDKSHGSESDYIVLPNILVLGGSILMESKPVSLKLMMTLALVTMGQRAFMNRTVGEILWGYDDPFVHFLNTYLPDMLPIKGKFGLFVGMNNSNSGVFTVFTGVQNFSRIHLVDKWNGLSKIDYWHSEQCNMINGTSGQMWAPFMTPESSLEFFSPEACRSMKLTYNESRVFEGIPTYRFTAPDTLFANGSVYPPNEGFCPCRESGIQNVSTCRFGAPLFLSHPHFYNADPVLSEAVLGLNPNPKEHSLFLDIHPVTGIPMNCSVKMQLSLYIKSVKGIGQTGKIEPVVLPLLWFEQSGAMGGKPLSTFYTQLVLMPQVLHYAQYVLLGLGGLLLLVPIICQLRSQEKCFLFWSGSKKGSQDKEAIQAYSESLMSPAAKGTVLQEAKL
SR-BI DiI-HDL act – SR-BI HDL lipid transfer activation | hit rate 0.096% among 320,000 | CHO ldlA[mSR-BI] cells, DiI-HDL uptake fluorescence, 3 h; 100 = double the neutral-control signal | activation, % at 12.5 µM;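 active means mean replicate activation of at least 60% and every replicate at or above 60%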;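 further: 0% = median plate neutral-control signal and 100% = twice that signal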
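Assay system: CHO ldlA[mSR-BI] cells, LDL receptor-null, SR-BI overexpressing; medium: Ham's F12 with 0.5% BSA, HEPES 25 mM, pH 7.4; also added: DiI-HDL 10 µg/mL; timing: 3 h uptake period with compound, 37 °C; signal: DiI fluorescence, bottom read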
PKA-R2B activ – PKA-R2B complex activation; P22694+P31323; PKA-R2B holoenzyme dissociation, Cy5-IP20 fluorescence polarization; R2B truncated from residue 108, S112A mutant; 0% DMSO only, 100% 113 µM cGMP; activation, % at 11.4 µM; hit rate 0.079% among 340,000;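 active means activation above a cutoff set at the mean over all compounds plus 3 SD, cut at about 18% in these data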;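 further: higher means more holoenzyme dissociation and a rise in polarization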
* marks the source's active call; other numbers are inactive results; i = inactive; . = no result shown.

SMILES | PKA-R1A activ | CDK5 inh | dFosB act | SR-BI DiI inh | SR-BI DiI-HDL act | PKA-R2B activ
C[C@H]1CN([C@@H](C)CO)C(=O)c2cc(Br)cnc2O[C@@H]1CN(C)S(=O)(=O)c1ccccc1 | 6 | . | . | . | . | -7
COc1ccccc1C=NN=C(NN=Cc1ccccc1OC)NN=Cc1ccccc1OC | -3 | -2 | 44* | 27 | -27 | -9
O=C(N/N=C/c1sc(N2CCOCC2)nc1-c1ccccc1)c1cccc(S(=O)(=O)N2CCCC2)c1 | -10 | 0 | -12 | 97* | -97 | -9
COc1ccc(-c2cc(C(=O)Nc3c(C)n(C)n(-c4ccccc4)c3=O)no2)cc1 | -10 | -5 | -8 | . | . | 6
CSc1ccccc1NC(=O)c1cc(-c2cccnc2)nc2ccc(Br)cc12 | 4 | 0 | 27* | 55 | -55 | -4
COc1cc2c(cc1OC)CN(c1ccc([N+](=O)[O-])cc1Cl)CC2 | 8 | -2 | -4 | 80* | -80 | 1
O=C(OCc1ccccc1)c1cccc(-c2nnc(-c3ccccc3)o2)c1 | -4 | 0 | -23 | -62 | 62* | 0
COc1ccc(OC)c(NC(=O)NCCN2CCN(c3ccccc3)CC2)c1 | 2 | 0 | -8 | 13 | -13 | -2
CCOC(=O)c1nn2c(C(F)(F)F)cc(-c3ccc(OC)cc3)nc2c1Br | -8 | -1 | -10 | 104* | -103 | -5
COc1ccc(Br)cc1/C=N/NC(=O)c1ccc(COc2ccc3c(c2)CCC3)o1 | 6 | -1 | -11 | 54 | -54 | -4
CCOc1c(Br)cc(C(=O)N2CCCN(C)CC2)cc1OC | 1 | 0 | -2 | 21 | -21 | -2
COc1cc(NC(=O)c2ccccc2)c(OC)cc1Cl | -3 | -2 | 2 | 86* | -86 | 2
C/C(CCC1CC(C)OC1=O)=N/Nc1nc(-c2ccccc2)cs1 (stereo not drawn) | 0 | . | -1 | 22 | -22 | 2
COCCNc1nnc(SCC(=O)Nc2sc3c(c2C(=O)c2ccccc2)CCCC3)s1 | -5 | -7 | -12 | 75* | -75 | -12
COc1ccc(C(=O)Nc2nc(C)c(C)s2)cc1OC | -3 | 1 | 2 | 79* | -79 | 5
COc1ccccc1NC(=O)c1c(Nc2ccccc2F)sc(C(=O)Nc2cccc(Cl)c2)c1N | 0 | 2 | 4 | 75* | -75 | 9
CCN(CC)C(=O)N1CCN(C(=O)N2CCOCC2)CC1 | -2 | 0 | -7 | -2 | 2 | -3
O=c1oc2cc(O)ccc2c2oc3cc(O)ccc3c12 | 0 | 0 | -2 | 3 | -3 | -4
Cc1c(NC(=O)c2cnn3c(C(F)(F)F)cc(-c4ccco4)nc23)c(=O)n(-c2ccccc2)n1C | 7 | -2 | 3 | 15 | -15 | -8
COc1cc(C2Nc3cccc4cccc(c34)N2)cc(OC)c1O | 2 | -1 | 41* | 4 | -4 | 8
Cc1nnc(SCC(=O)Nc2nsc(-c3ccccc3)n2)s1 | -14 | 3 | -3 | -9 | 9 | -3
CN1CCN(C2=Nc3cc(Cl)ccc3Nc3ccccc32)CC1 | -9 | 0 | -1 | 28 | -28 | 7
O=C(CN1C(=O)NC2(CCOc3ccccc32)C1=O)NCC(F)(F)F (stereo not drawn) | -10 | -1 | -2 | . | . | -15
O=S(=O)(c1cccc(COc2ccc(Cl)cc2Cl)c1)N1CCOCC1 | 0 | 0 | -2 | 72* | -72 | -1
Cc1cc(C)n(-c2ccc(NC(=O)C3CCCCN3Cc3cccc4c3OCO4)cc2)n1 (stereo not drawn) | 3 | 0 | -1 | 89* | -89 | -8
SMILES | PKA-R1A activ | CDK5 inh | dFosB act | SR-BI DiI inh | SR-BI DiI-HDL act | PKA-R2B activ
COCCCNc1nc2cc(OC)c(OC)cc2c2nc(-c3ccccc3)nn12 | -1 | 1 | -18 | 86* | -86 | -8
CC(=O)Nc1ccc(NC(=O)c2nc(S(=O)(=O)Cc3ccccc3)ncc2Cl)cc1 | -4 | 1 | 1 | -14 | 14 | -14
CCCc1c(C(=O)N/N=C/c2ccccc2OCc2ccc(F)cc2)nnn1-c1nonc1N | 2 | -1 | 5 | 85* | -85 | -4
O=C(CNCc1ccc(F)cc1)Nc1cc(S(=O)(=O)N2CCOCC2)ccc1Cl | 8 | -2 | -11 | 24 | -24 | 7
C/C(=N\NC(=O)c1cccc(S(=O)(=O)N2CCCC2)c1)c1ccc(OCC(=O)N(C)C)cc1 | -1 | -2 | -2 | 5 | -5 | -8
COC(=O)c1ccsc1NS(=O)(=O)c1ccccc1 | -2 | -1 | 1 | 1 | -1 | 4
CSCC[C@H](NC(=O)N1C[C@H]2C[C@@H](C1)c1cccc(=O)n1C2)C(=O)Nc1ccc(NC(C)=O)cc1 | 6 | -2 | -2 | -23 | 23 | -8
CCOC(=O)N1CCN(C(=O)COC(=O)CNC(=O)c2ccc(OCC)c(OCC)c2)CC1 | -5 | 1 | -6 | 38 | -38 | -15
O=C(Nc1cccnc1)c1cc(-c2ccc(Br)cc2)nc2ccccc12 | -1 | -1 | -11 | 87* | -87 | 1
COc1ccc(O)c(/C=N/n2c(-c3ccco3)csc2=Nc2cccnc2)c1 | -7 | 1 | -2 | 65 | -65 | -3
COc1ccc(/C=N\NC(=O)c2ccccc2)cc1COc1ccc(F)cc1 | 6 | -1 | -6 | 11 | -11 | -1
CCSc1nsc(NC(=O)Nc2ccc(F)cc2F)n1 | 4 | 1 | 23* | -3 | 3 | 3
CCC(C(=O)NCCc1ccc(S(N)(=O)=O)cc1)c1ccccc1 (stereo not drawn) | -7 | 3 | 8 | 3 | -3 | -13
Cc1ccc(C(=O)Nc2cccc(S(=O)(=O)N3CCOCC3)c2)cc1[N+](=O)[O-] | -21 | 1 | 10 | 77* | -77 | -13
CN(C)CCCN(C(=O)c1ccc(C(=O)c2ccccc2)cc1)c1nc2cc3c(cc2s1)OCO3 | 5 | 1 | 25* | -6 | 6 | 10
CCC1CCC(C(=O)NC(C(=O)NCCc2ccc(S(N)(=O)=O)cc2)C(C)C)CC1 (stereo not drawn) | 2 | -1 | 73* | 8 | -8 | -8
CCCCC[C@H](O)/C=C/C1C(=O)C=C[C@H]1C/C=C\CCCC(=O)OC (stereo partly drawn) | 5 | 0 | -20 | -13 | 13 | -4
O=c1cc(O)c2ccc(O)cc2o1 | 0 | -1 | -1 | -16 | 16 | -4
Cc1ccc(NC(=O)c2cccc(F)c2)cc1S(=O)(=O)N1CCCCCC1 | -1 | 0 | -6 | 66 | -66 | -2
CCOC(=O)C1=C(C)NC(=S)NC1C (stereo not drawn) | -9 | 1 | 1 | -7 | 7 | -7
